Screening results from PubChem BioAssay.
Shown is part of a subset that was picked to be rich in hits.
UPR CHOP act: apoptotic UPR (CHOP) activation | 0.34% of 330,000 active | AID 449763 | activation, % at 10 µM | CHO-CHOP luciferase reporter, luminescence; percent of tunicamycin response over DMSO baseline;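 active = at 10 µM dose, activation of 40% or more, normalized to positive control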;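 note: 100% = tunicamycin at 10 µg/mL and 0% = DMSO alone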
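Test system: CHO-CHOP cells, stable luciferase reporter of PERK-eIF2a-CHOP signalling | Quantity: 500 CHO-CHOP cells per well | Buffer or medium: F12 plus 10% serum | Compound dosing: 10 µM single point, 0.5% DMSO | Schedule: 6 h compound treatment, 37 °C | Signal: Luciferase luminescence | Control set: Tunicamycin high control, DMSO low control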
A1 inh: inhibitors of the anti-apoptotic protein A1, read as caspase activation; MEF A1-2A-BIM cells, Caspase-Glo 3/7 luminescence, 3 h; percent of clofoctol response, vehicle zero; caspase activation, % (concentration not given with the values); 0.066% of 330,000 active; AID 2462;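 active = over half of replicate activation scores above 10%, or exactly half above 10 with the replicate mean above 10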
XBP1 UPR activ: activators of adaptive arm of unfolded protein response (XBP1). CHO-XBP1 luciferase reporter, IRE1-XBP1 UPR activation, luminescence; percent of tunicamycin response, DMSO as zero. activation, % at 20 µM. 0.33% of 330,000 active;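 active = versus positive control, 20 µM dose yields 30% or more activation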;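 note: 100% = tunicamycin at 10 µg/mL and 0% = DMSO only wells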
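Test system: CHO-XBP1 luciferase reporter cells | Buffer or medium: Serum-containing F12 medium, 10% FBS | Schedule: 6 h compound exposure at 37 °C, 5% CO2 | Detection: Steady-Glo luciferase glow luminescence, 10 min after reagent addition | Read-out basis: Activation, % of tunicamycin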
CHOP inh: blocks CHOP induction under ER stress; CHO-K1 CHOP-promoter luciferase, tunicamycin-induced, 15-18 h; inhibition, % at 10 µM; 3.8% of 220,000 active; AID 2732;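 active = compounds that reduced the stress-induced luciferase reporter signal by more than about 70% of percent inhibition, limit read from the data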;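 note: 0% = tunicamycin plus vehicle and 100% = wells without tunicamycin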
CHOP UPR conf: apoptotic UPR (CHOP) activation, confirmed. shares compounds with UPR CHOP act. CHO-CHOP cells, CHOP-luciferase reporter luminescence; percent of tunicamycin response, DMSO as zero. activation, % at 10 µM. 64% of 1,000 active; in the data active = activation above about 33%;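 note: 0% = DMSO wells and 100% = tunicamycin 10 µg/mL wells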
An asterisk follows results filed as active; · = not tested or not shown.

SMILES	UPR CHOP act	A1 inh	XBP1 UPR activ	CHOP inh	CHOP UPR conf
Cc1cc2ncn(/N=C/c3ccc([N+](=O)[O-])s3)c2cc1C	·	0.2	·	2.6	·
Cc1ccc(N=C2C(=S)N(c3ccc(C)cc3)C(=N)N2/N=C/c2ccc(Cl)cc2)cc1	56.5*	-0.4	7.3	49.8	17.2
C/C(=N\NC(=O)c1ccc(F)cc1)c1ccccn1	302.8*	-2.2	-1.0	·	266.7*
Cc1cccc(/C=C/C(=O)c2ccc([N+](=O)[O-])o2)c1	216.8*	3.1	-7.1	·	142.5*
C=CCNC(=S)N/N=C(\C)c1ccccn1	211.4*	-1.2	1.4	39.6	203.3*
COC(=O)c1ccc(OC(=O)c2ccc(OC)cc2)c(OC)c1	1.7	-1.0	2.6	8.1	·
CC(CC(=O)NC1CCCC1)c1ccccc1 (configuration not stated)	-0.4	-0.3	-0.8	9.0	·
O=C(NCc1ccncc1)Nc1ccc2c(c1)OCO2	0.6	0.5	-2.3	17.7	·
COc1ccc(C(=O)N[C@H](C(=O)Nc2ccc(OC)nc2)C(C)C)cc1	2.9	0.1	-1.0	56.6	·
CCOc1ccc(CCNC(=O)c2nnn(CC(=O)Nc3c(C)cc(C)cc3C)c2N)cc1OCC	0.2	0.8	-0.6	·	·
COc1ccccc1C1(O)CCN(CC(=O)Nc2c(C)nn(C)c2C)CC1	0.7	-0.6	-1.2	20.0	·
O=C(NC1CC1)C1CCN(C2CCN(C(=O)/C=C/c3cccs3)CC2)CC1	-0.7	0.6	-1.5	-0.4	·
Cc1ccc(S(=O)(=O)Cc2ccc(C(=O)N3CCN(c4cccc(C)c4C)CC3)o2)cc1	-1.1	0.1	4.2	·	·
Cn1cc(CNC(=O)c2cc(-c3ccccc3)nc3ccc(Br)cc23)cn1	0.7	-0.2	0.6	-9.8	·
COc1ccc(/C=C/C(=O)c2ccc([N+](=O)[O-])o2)cc1	88.9*	0.7	-6.4	·	98.5*
C/C(=N\NC(=O)c1cc2ccccc2cc1O)c1ccccn1	245.0*	1.9	-0.4	·	291.9*
N#Cc1cc(Sc2ccccn2)c(Sc2ccccn2)cc1C#N	3.6	-1.0	1.2	10.3	·
CCc1nc(N2CCCCC2C)c2oc3ccccc3c2n1 (configuration not stated)	-1.3	-0.3	4.5	-12.4	·
CS(=O)(=O)c1ccc(S(=O)CC(=O)Oc2ccc(Cl)cc2)c([N+](=O)[O-])c1 (configuration not stated)	51.5*	2.2	-8.8	108.0*	24.2
C/C(=N\NC(=O)C1(C)CC1(Br)Br)c1cccc(NC(=O)C(C)(C)C)c1 (configuration not stated)	3.3	-0.6	0.4	-11.9	·
COc1ccc(-n2nc(C#N)c(Cl)cc2=O)cc1	149.3*	·	-5.9	101.0*	72.5*
CCOC(=O)c1c(C2CC2)csc1NC(=O)COC(=O)c1cnc(Cl)c(Cl)c1	-0.1	-0.4	-0.5	9.8	·
Cc1ccc2nc(SCC(=O)Nc3ccc4c(c3)CCC4)[nH]c2c1	3.8	0.2	-1.6	-9.7	·
CCOC(=O)c1c(C)oc2c1c(C(c1cccnc1)N1CCCCC1)c(O)c1ccccc12 (configuration not stated)	114.0*	0.1	11.3	17.2	181.9*
O=C(Nc1cc([N+](=O)[O-])ccc1F)c1ccc2c(c1)OCCO2	98.9*	-2.7	3.3	5.7	3.5
SMILES	UPR CHOP act	A1 inh	XBP1 UPR activ	CHOP inh	CHOP UPR conf
COc1cc2c3c(c1)c(C1=NC(=S)NC1=O)c(O)n3C(C)(C)C=C2C	0.1	-0.5	-0.2	38.5	·
CCOC(=O)c1c(C)oc2c1c(C(c1ccccc1)N1CCOCC1)c(O)c1ccccc12 (configuration not stated)	61.6*	-0.1	10.5	-22.6	72.9*
Cc1ccc(NCCC(=O)c2cccc([N+](=O)[O-])c2)cc1	3.4	0.0	1.6	12.8	·
COc1ccc(OCC(=O)Nc2ccc(N3CCN(C(=O)c4ccco4)CC3)cc2)cc1	1.8	0.1	-0.3	9.3	·
CC1(C)CC(=O)C2=C(C1)N=c1s/c(=C/c3ccc(F)c(F)c3)c(=O)n1C2c1ccc(F)cc1 (configuration not stated)	40.2*	0.6	2.5	-24.7	28.9
Cc1ccc(CNC(=O)C2CCCN(C(=O)N(C)C)C2)cc1 (configuration not stated)	-0.4	0.2	-1.7	-2.4	·
O=C(Nc1nc2ccc(F)cc2s1)c1ccccn1	79.9*	0.3	-7.7	81.4*	73.2*
